Data set [1] deals with Lysine-specific histone demethylase 1A (Homo sapiens) (UniProt O60341). Kind of data set: Inhibition of KDM1A in human NB4 cells assessed as increase in GFI1B mRNA expression at biochemical IC50 measured after 24 hrs by RT-PCR analysis relative to control. In kind it is cell-based. The conditions noted are these: NB-4.
Data set [2] is described as follows: Antitumor activity against 129SvEv mouse APL blast cells implanted in nonirradiated 129SvEv mouse assessed as increase in survival of leukemic mouse at 27 mg/kg, po administered for 5 days per week for 2 weeks by Kaplan-Meier plot analysis relative to vehicle control. In kind it is functional. In short, it runs like this:
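Gavage in 40% PEG 400 in 5% glucose began once peripheral-blood blasts appeared (about day 10). Survival analysed by Kaplan–Meier versus vehicle. Separate arm for GFI1B: spleen cells taken after 3 days of dosing, qRT-PCR normalized to TBP.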

A further data set deals with LSD1/CoREST complex (Homo sapiens, UniProt O60341). The experiment in a line: Inhibition of human recombinant KDM1A/CoREST expressed in Escherichia coli using mono-methylated H3-K4 peptide as substrate assessed as H2O2 release preincubated for 15 mins followed by substrate addition measured for 12 mins by fluorescence-based microplate reader analysis. The gist of the method:
(§1)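 Human recombinant KDM1A/CoREST, KDM1B, MAO A and MAO B used as enzyme sources; compounds incubated with the enzyme and results expressed as IC50.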

Data set [3] deals with T1, Amine oxidase [flavin-containing] A (Homo sapiens, UniProt P21397).
T1 sequence (P21397 whole entry): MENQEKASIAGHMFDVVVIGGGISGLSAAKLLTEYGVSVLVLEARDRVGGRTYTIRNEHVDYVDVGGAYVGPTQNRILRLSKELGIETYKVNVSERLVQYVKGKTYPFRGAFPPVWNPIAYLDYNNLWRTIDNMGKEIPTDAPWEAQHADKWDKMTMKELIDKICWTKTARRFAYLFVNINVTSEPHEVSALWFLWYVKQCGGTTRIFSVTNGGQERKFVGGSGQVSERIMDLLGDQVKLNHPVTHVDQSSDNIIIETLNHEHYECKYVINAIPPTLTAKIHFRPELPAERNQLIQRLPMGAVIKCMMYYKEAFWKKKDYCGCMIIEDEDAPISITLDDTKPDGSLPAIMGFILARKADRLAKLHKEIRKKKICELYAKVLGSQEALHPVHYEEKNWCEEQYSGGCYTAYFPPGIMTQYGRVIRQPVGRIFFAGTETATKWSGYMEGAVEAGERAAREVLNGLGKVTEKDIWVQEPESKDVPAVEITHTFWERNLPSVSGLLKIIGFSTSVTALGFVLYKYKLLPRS
The experiment in a line: Inhibition of human recombinant MAOA expressed in Pichia pastoris preincubated for 15 mins measured after 30 mins by bioluminescent-coupled assay. The gist of the method: as §1

Data set [4] has as its target T2, Amine oxidase [flavin-containing] B (Homo sapiens, UniProt P27338).
T2 sequence (P27338 whole entry): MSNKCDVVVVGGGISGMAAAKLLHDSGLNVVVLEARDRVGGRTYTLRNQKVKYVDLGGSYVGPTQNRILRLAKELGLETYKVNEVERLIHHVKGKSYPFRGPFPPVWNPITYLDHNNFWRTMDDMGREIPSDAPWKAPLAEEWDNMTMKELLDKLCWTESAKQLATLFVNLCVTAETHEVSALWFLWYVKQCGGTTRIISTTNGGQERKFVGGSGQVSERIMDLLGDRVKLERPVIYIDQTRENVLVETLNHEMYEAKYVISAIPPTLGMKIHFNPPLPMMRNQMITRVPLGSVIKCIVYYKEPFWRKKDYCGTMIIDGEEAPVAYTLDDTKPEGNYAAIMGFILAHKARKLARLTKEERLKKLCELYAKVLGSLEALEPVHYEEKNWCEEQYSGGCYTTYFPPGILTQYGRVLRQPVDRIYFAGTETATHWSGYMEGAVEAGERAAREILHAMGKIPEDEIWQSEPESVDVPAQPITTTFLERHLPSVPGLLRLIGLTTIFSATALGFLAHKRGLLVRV
Kind of data set: Inhibition of human recombinant MAOB expressed in Pichia pastoris preincubated for 15 mins measured after 30 mins by bioluminescent-coupled assay. In short, it runs like this: as §1

The target of data set [5] is T3, Lysine-specific histone demethylase 2 (Homo sapiens, UniProt Q8NB78).
T3 sequence (Q8NB78 whole entry): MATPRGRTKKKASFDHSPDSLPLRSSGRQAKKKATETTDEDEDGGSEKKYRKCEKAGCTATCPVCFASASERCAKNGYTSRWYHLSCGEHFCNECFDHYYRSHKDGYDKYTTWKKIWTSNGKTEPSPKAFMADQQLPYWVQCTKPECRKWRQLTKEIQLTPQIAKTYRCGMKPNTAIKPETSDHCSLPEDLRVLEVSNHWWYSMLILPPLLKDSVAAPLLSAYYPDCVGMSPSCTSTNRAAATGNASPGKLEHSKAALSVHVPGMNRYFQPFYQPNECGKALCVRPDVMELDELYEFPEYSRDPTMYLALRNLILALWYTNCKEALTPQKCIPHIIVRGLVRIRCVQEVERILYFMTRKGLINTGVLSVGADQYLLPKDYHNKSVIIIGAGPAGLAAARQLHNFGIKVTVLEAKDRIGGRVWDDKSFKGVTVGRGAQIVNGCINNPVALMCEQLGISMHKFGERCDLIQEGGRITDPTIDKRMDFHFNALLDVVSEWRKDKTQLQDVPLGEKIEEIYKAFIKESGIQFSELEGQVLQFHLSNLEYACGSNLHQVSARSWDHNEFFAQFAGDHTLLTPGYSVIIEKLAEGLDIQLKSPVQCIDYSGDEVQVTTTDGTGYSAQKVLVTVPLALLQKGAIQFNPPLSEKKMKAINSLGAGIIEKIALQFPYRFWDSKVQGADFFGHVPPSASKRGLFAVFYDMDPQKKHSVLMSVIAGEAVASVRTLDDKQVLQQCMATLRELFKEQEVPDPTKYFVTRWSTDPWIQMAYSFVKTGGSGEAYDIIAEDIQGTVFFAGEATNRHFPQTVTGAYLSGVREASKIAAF
Kind of data set: Inhibition of KDM1B (unknown origin).

The target of data set [6] is Lysine-specific histone demethylase 1A (Homo sapiens) (UniProt O60341). The experiment in a line: Inhibition of KDM1A in human NB4 cells assessed as increase in CD11b mRNA expression at biochemical IC50 measured after 24 hrs by RT-PCR analysis relative to control. Type of data set: cell-based. The conditions noted are these: NB-4.
The nature of data set [7]: Anticlonogenic activity against human THP1 cells assessed as inhibition of colony formation of cells at 0.5 uM measured after 13 days relative to control. In kind it is functional. As to conditions: THP-1, […]. In short, it runs like this: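 THP-1 cells (RPMI, 10% FBS, 2 mM L-glutamine, 37°C, 5% CO2) plated at 250 cells/plate in enriched methylcellulose medium with compound at 0.5 µM for 13 days.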

Data set [8] deals with THP-1. Kind of data set: Induction of differentiation of human THP1 cells assessed assessed as alteration in morphology of colonies after 13 days by May Grunwald-Giemsa staining based assay. Type of data set: functional, cell-based. In short, it runs like this: (§2)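 THP-1 cells cultured 13 days in semisolid methylcellulose with compound at 0.5 µM; colony morphology imaged, and cells recovered at end of culture examined as May Grunwald-Giemsa-stained cytospin preparations.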

A short description of data set [9]: Cmax in CD1 mouse at 5 mg/kg, iv administered as single dose. Type of data set: ADME, organism-based. The arrangement: dose 5 mg/kg, route intravenous. As to conditions: in vivo. The gist of the method:
(§3)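 Single dose to CD1 mice: 5 mg/kg iv in 5% glucose with 10% tween 80, or 15 mg/kg orally in 5% glucose with 40% PEG. Plasma parameters derived from concentration–time profiles.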

The nature of data set [10]: Half life in CD1 mouse at 5 mg/kg, iv administered as single dose. Type of data set: ADME, organism-based. The conditions noted are these: in vivo. In short, it runs like this: as §3
Data set [11] in a line: AUC (0 to infinity) in CD1 mouse at 5 mg/kg, iv administered as single dose. In kind it is ADME, organism-based. Also noted: dose 5 mg/kg, time infinity, route intravenous. As to conditions: in vivo. The gist of the method: as §3
Data set [12] is described as follows: Clearance in CD1 mouse at 5 mg/kg, iv administered as single dose. In kind it is ADME, organism-based. As to conditions: in vivo. In short, it runs like this: as §3
Data set [13] has as its system Mus musculus. The experiment in a line: Terminal volume of distribution in CD1 mouse at 5 mg/kg, iv administered as single dose. Type of data set: ADME, organism-based. As to conditions: in vivo. In short, it runs like this:
as §3

A short description of data set [14]: Tmax in CD1 mouse at 15 mg/kg, po administered as single dose. Type of data set: ADME, organism-based. As to conditions: in vivo. The gist of the method:
as §3

The nature of data set [15]: Cmax in CD1 mouse at 15 mg/kg, po administered as single dose. Type of data set: ADME, organism-based. Also noted: dose 15 mg/kg, route oral. As to conditions: in vivo. In short, it runs like this:
as §3

A short description of data set [16]: AUC (0 to infinity) in CD1 mouse at 15 mg/kg, po administered as single dose. The conditions noted are these: in vivo. Type of data set: ADME, organism-based. Also noted: dose 15 mg/kg, time infinity, route oral. In short, it runs like this: as §3
A short description of data set [17]: Oral bioavailability in CD1 mouse at 15 mg/kg administered as single dose. In kind it is ADME, organism-based. The conditions noted are these: in vivo. The gist of the method: as §3
For data set [18], the system named is THP-1. The experiment in a line: Induction of differentiation of human THP1 cells after 13 days by cytospin assay. In kind it is functional, cell-based. In short, it runs like this:
as §2

The test system of data set [19] is Mus musculus. Kind of data set: Toxicity in nonirradiated 129SvEv mouse implanted with 129SvEv mouse APL blast cells assessed as change in body weight at 27 mg/kg, po administered for 5 days per week for 2 weeks measured during compound dosing. The conditions noted are these: in vivo. In kind it is organism-based.
A short description of data set [20]: Anticlonogenic activity against 129sv mouse APL blast cells assessed as inhibition of colony formation of cells at 0.25 uM measured after 7 days relative to control. Type of data set: functional. As to conditions: 168 h.

Experimental findings from ChEMBL document CHEMBL3779820, “Discovery of a Novel Inhibitor of Histone Lysine-Specific Demethylase 1A (KDM1A/LSD1) as Orally Active Antitumor Agent” (J Med Chem, 2016) are described below.

The source made the active and inactive calls. No cut-off for these calls is given here.

As for `Cl.N[C@@H]1C[C@H]1c1ccc(NC(=O)c2cccc(N3CCOC3=O)c2)cc1` (racemic), the fold change (FC) in [1] was 4.3; in data set [6] it was 2.9. For the same molecule, the Activity was 15% in data set [2] and “Non-toxic” with Mus musculus [19]. For the same molecule, the concentration for half-maximal inhibition (IC50) was 0.028 µM at LSD1/CoREST complex, 0.0905 µM in data set [3], 80.2 µM in data set [4] and 12.6 µM in [5]. Also, the inhibition at 0.5 µM in data set [7] turned out to be 51%. Besides, the outcome in the data set on THP-1 [8] and in the data set on THP-1 [18] was Active. Further, the Cmax stood at 3650 nM in [9] and 1140 nM in data set [15]. Besides, in data set [10], the half-life is 1.92 h. Also, the area under the curve AUC(0-inf) in data set [11] came out at 4.62 µM·h; in data set [16], 7.12 µM·h. The clearance in data set [12] came to 49.7 mL/min/kg. The same molecule had a Vz/F in the data set on Mus musculus [13] of 8.45 L/kg. Also, the Tmax in [14] worked out at 0.667 h. Further, in [17], the bioavailability is 55.8%. Also, in data set [20], the inhibition at 0.25 µM is 79%.
